These results are taken from ChEMBL document CHEMBL1122365, “Substituted 1,4-naphthoquinones vs. the ascitic sarcoma 180 of mice” (J Med Chem, 1983).

The nature of series [1]: Solubility in water was determined. In kind it is physicochemical.
The nature of series [2]: Partition coefficient (logP). The conditions noted are these: octanol/water. In kind it is physicochemical. A digest of the protocol:
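Shake-flask method: four samples per compound (1.50–20.0 mg) each equilibrated between known volumes of 1-octanol and water. Solute concentration measured spectroscopically in the water phase; octanol-phase concentration taken by difference. Partition coefficient is the ratio of the two concentrations.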

Series [3] can be described thus: Effective dose that would give a 25% increase in the survival time against the ascitic sarcoma 180 in mice. In kind it is functional, Mus musculus. A digest of the protocol: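 Swiss mice given 10⁶ ascitic sarcoma 180 cells ip on day 0, then one ip dose of compound daily on days 1-3, with several dose levels. T/C is the mean survival of treated mice over the survival of untreated mice. ED25 is the daily dose giving T/C = 125%, interpolated or extrapolated from a semilog plot of T/C vs. log dose.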

A short description of series [4]: Tested for acute toxicity which is the single dose given intraperitoneally that will kill one-half of the mice within 5 days. The series is classed as organism-based. The conditions noted are these: mouse, in vivo, ip.
In series [5] the test system is Mus musculus. The experiment in a line: Maximum survival by an optimum dose at 100 mg/kg in treated to that of untreated mice. The series is classed as functional.
The subject of series [6] is Mus musculus. The experiment in a line: Maximum survival by an optimum dose at 6 mg/kg in treated to that of untreated mice. The series is classed as functional.
Series [7] has as its system Mus musculus. The experiment in a line: Maximum survival by an optimum dose at 7 mg/kg in treated to that of untreated mice. In kind it is functional.
The test system of series [8] is Mus musculus. The experiment in a line: Maximum survival by an optimum dose at 30 mg/kg in treated to that of untreated mice. In kind it is functional.
Series [9] has as its system Mus musculus. The experiment in a line: Maximum survival by an optimum dose at 80 mg/kg in treated to that of untreated mice. In kind it is functional.
Series [10] relates to Mus musculus. The experiment in a line: Maximum survival by an optimum dose at 4 mg/kg in treated to that of untreated mice. In kind it is functional.
The subject of series [11] is Mus musculus. The experiment in a line: Maximum survival by an optimum dose at 60 mg/kg in treated to that of untreated mice. The series is classed as functional.
Series [12] deals with Mus musculus. The experiment in a line: Maximum survival by an optimum dose at 20 mg/kg in treated to that of untreated mice. The series is classed as functional.
The subject of series [13] is Mus musculus. The experiment in a line: Maximum survival by an optimum dose at 25 mg/kg in treated to that of untreated mice. The series is classed as functional.
Series [14] relates to Mus musculus. The experiment in a line: Maximum survival by an optimum dose at 3 mg/kg in treated to that of untreated mice. In kind it is functional.
The mark [15] stands for this setting: Mus musculus, Sarcoma-180, read-out: ED25.

Values after ≈ are worked out from the molar mass of the structure shown.

Usually solubility stands for the dissolved amount per volume that the medium holds. Read a low solubility as little dissolved substance. Broadly, the logP is a log measure of how a compound divides between an organic and an aqueous phase. For orientation: LD50 means the dose expected to kill half of the subjects tested. In series [1], `O=C1C(=O)c2ccccc2C(O)=C1C1CCCC1` registered a solubility of 9.5 µg/mL (≈ 39.2 µM). Moreover, the logP in series [2] (read-out: logP) is 2.69. The ED25 in [3] came out at 0.582 mmol/kg; in [3] (setting [15]) it was 141 mg/kg. In series [4], this compound registered an LD50 at 120 h of 400 mg/kg. In the series on Mus musculus [5], the Optimal dose was 116%.
On to `O=C1C(Cl)=C(Cl)C(=O)c2ccccc21` [Dichlon], for which, in [2] (read-out: logP), the logP was found to be 3.16. Also, the results for the ED25 in [3] and in series [3] (setting [15]) were 0.022 mmol/kg and 4.89 mg/kg, respectively. The compound further returned an Optimal dose in the series on Mus musculus [6] of 189%.
In the series on Mus musculus [7], `CCCOC1=C(Cl)C(=O)c2ccccc2C1=O` showed an Optimal dose of 271%. Also, the log partition coefficient (logP) in [2] (read-out: logP) was 2.95. In addition, the ED25 is 0.01 mmol/kg in series [3] and 2.45 mg/kg in series [3] (setting [15]). The compound also had a 50% lethal dose (LD50) at 120 h in series [4] of 20 mg/kg.
For `CC1=CC(=O)c2ccccc2C1=O` [MENADIONE], the concentration in solution in [1] (solubility) came to 10.6 µg/mL (≈ 61.6 µM). In addition, the logP in series [2] (read-out: logP) was 2.25. Further, the ED25 in series [3] is 0.174 mmol/kg; in series [3] (setting [15]), 30 mg/kg. Besides, the Optimal dose with Mus musculus [8] was determined as 126%. In addition, the LD50 at 120 h in [4] is 150 mg/kg.
On to `O=C1C(Cl)=C(Nc2ccccc2)C(=O)c2ccccc21`, for which, in series [1], the solubility worked out at 2.4 µg/mL (≈ 8.46 µM). Moreover, the logP in series [2] was determined as 4.04. The ED25 stood at 0.331 mmol/kg in series [3] and 94 mg/kg in series [3] (setting [15]). The LD50 at 120 h in series [4] was 1600 mg/kg. Further, the Optimal dose in the series on Mus musculus [9] is 117%.
Turning to `COC1=C(Cl)C(=O)c2ccccc2C1=O`, the solubility in series [1] was 39.3 µg/mL (≈ 177 µM). The compound further came in with an Optimal dose in the series on Mus musculus [10] of 315%. In addition, the logP in [2] (read-out: logP) turned out to be 2.15. For the same compound, the figures for the ED25 in series [3] and in series [3] (setting [15]) were 0.011 mmol/kg and 2.49 mg/kg, respectively. Besides, the LD50 at 120 h in series [4] amounted to 14 mg/kg.
`COC1=CC(=O)c2ccccc2C1=O` [2-Methoxy-1,4-naphthoquinone]: the solubility in [1] amounted to 31.3 µg/mL (≈ 166 µM). Moreover, in series [2] (read-out: logP), the logP stood at 1.59. Moreover, the ED25 in series [3] was found to be 0.262 mmol/kg; in series [3] (setting [15]), 49.3 mg/kg. The compound also registered an LD50 at 120 h in series [4] of 320 mg/kg. The Optimal dose in the series on Mus musculus [11] is given as 154%.
In the case of `NC1=C(Cl)C(=O)c2ccccc2C1=O`, the concentration in solution in [1] (solubility) was 37.7 µg/mL (≈ 182 µM). The compound further returned an Optimal dose in the series on Mus musculus [12] of 112%. Also, the log partition coefficient (logP) in series [2] (read-out: logP) is 2.08. In addition, the ED25 in series [3] is 0.123 mmol/kg; in series [3] (setting [15]) it was 25.5 mg/kg. The LD50 at 120 h in series [4] turned out to be 800 mg/kg.
The compound `O=C1C=C(O)C(=O)c2ccccc21` [LAWSONE] registered a solubility in [1] of 255 µg/mL (≈ 1460 µM). In the series on Mus musculus [13], this compound showed an Optimal dose of 104%. In [2] (read-out: logP), the logP was 1.07. The ED25 amounted to 0.19 mmol/kg in [3] and 33 mg/kg in [3] (setting [15]). Moreover, the 50% lethal dose (LD50) at 120 h in series [4] came to 100 mg/kg.
The compound `O=C1C=CC(=O)c2ccccc21` [NAPHTHOQUINONE] came in with a solubility in series [1] of 89.4 µg/mL (≈ 565 µM). In addition, the logP in [2] (read-out: logP) is 1.74. Moreover, the ED25 worked out at 0.012 mmol/kg in series [3] and 1.9 mg/kg in [3] (setting [15]). Besides, the Optimal dose with Mus musculus [14] is on record as 347%. The compound also gave an LD50 at 120 h in series [4] of 5.5 mg/kg.
Consider `CCOC1=C(Cl)C(=O)c2ccccc2C1=O`, for which, in series [1], the solubility worked out at 34.1 µg/mL (≈ 144 µM). Also, the logP in series [2] (read-out: logP) was determined as 2.61. The ED25 is 0.008 mmol/kg in [3] and 1.97 mg/kg in [3] (setting [15]). The compound also came in with an Optimal dose with Mus musculus [14] of 230%. Also, the LD50 at 120 h in series [4] was 16 mg/kg.
Turning to `CC(=O)NC1=C(Cl)C(=O)c2ccccc2C1=O`, in series [1], the solubility amounted to 106 µg/mL (≈ 425 µM). In the series on Mus musculus [10], the Optimal dose is 284%. In addition, in series [2] (read-out: logP), the lipophilicity (logP) turned out to be 1.42. Moreover, the ED25 in [3] is 0.01 mmol/kg; in series [3] (setting [15]) it was 2.97 mg/kg. Also, the LD50 at 120 h in series [4] came out at 11 mg/kg.
